L major viab: Leishmania major promastigote growth inhibition, primary screen; Leishmania major promastigotes, resazurin fluorescence viability; 200,000 tested, 9% active; inhibition, % at 10 µM; in the data active = inhibition above about 50%;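 also: promastigotes grown with compound for 44 hours at 28 °C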
DTT redox prof: compounds producing H2O2 with reducing agent – biochemical, NIH compound library profiling, artefact control for MLSCN library redox annotation, primary screen; activation, % at 10 µM; AID 878, 2007; 200,000 tested, 0.03% active; DTT-dependent redox cycling H2O2, phenol red/HRP absorbance; 100% = 100 µM peroxide control, 0% = buffer;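 active = activation of at least 50% relative to the plate's high and low controls in the primary single-dose screen; inactive = activation below 50%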;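 also: compound incubated with DTT at 0.8 mM final as the reducing agent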
MPTP inh: mitochondrial permeability transition pore inhibitors, primary screen, biochemical, isolated mouse mitochondria, absorbance. Ca2+ swelling absorbance, 30 min. inhibition, % at 10 µM. 360,000 tested, 1.4% active;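 active = inhibition of 50% or more, scaled per plate between neutral and stimulator controls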;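 also: 0% = DMSO wells given calcium and 100% = 1 mM EGTA wells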
Lipid droplet: inhibitors of hepatocyte lipid droplet formation, primary screen, imaging, high-throughput imaging, BODIPY stain | inhibition, % at 6.5 µM | AID 1656, 2009 | AML12 mouse hepatocytes, oleate lipid droplets | 240,000 tested, 0.4% active;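 active = lipid droplet intensity inhibited by at least 50%, with more than 500 cells counted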
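Test system: AML12 mouse liver cells; schedule: overnight exposure; technique: high-content imaging of BODIPY-stained droplets and DAPI nuclei; read-out: % inhibition of corrected integrated BODIPY droplet signal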
T cruzi repl: inhibitors of intracellular T. cruzi growth, primary screen, luminescence, NIH3T3 host cells. 300,000 tested, 1.4% active. inhibition, % (no concentration beside the values). T. cruzi beta-gal in NIH3T3, 90 h;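 active = mean inhibition across valid replicates above about 55%, limit read from the data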;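 also: signal also drops with host cell toxicity which is not excluded here; 0% = plate median of DMSO wells and 100% = zero luminescence signal; higher percent means less beta-gal luminescence so fewer parasites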
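Test system: β-gal T. cruzi (Tulahuen C4) inside NIH/3T3 cells / Quantity: 5,000 cells/well / Measured by: luminescence from GalScreen with 0.05% NP40, read after 60 min / Medium: DMEM plus 2% FBS / Measure: parasite load inhibition, % / Reagent: Tulahuen C4 trypomastigotes, 5000/well / Schedule: co-culture of at least 90 h after 3 h attachment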
* marks the source's active call; other numbers are inactive results; nt = not tested or not shown. Shown is part of a subset that was picked to be rich in hits.

SMILES	L major viab	DTT redox prof	MPTP inh	Lipid droplet	T cruzi repl
O=C(Nc1ccc(Cl)cc1)C1CCN(C(=O)c2ccco2)CC1	nt	nt	-1	-2	-6
Cc1ccc2cccc(OCC(=O)Nc3ccc4c(c3)OCO4)c2n1	3	-1	0	15	5
Cc1ccc(OCC(O)CN2CCOCC2)c(C)c1 (stereo unspecified)	nt	nt	0	6	1
C[C@H]1CN([C@@H](C)CO)C(=O)CCCn2nncc2CO[C@H]1CN(C)S(=O)(=O)c1ccc(Oc2ccccc2)nc1	nt	nt	-1	nt	nt
COc1ccc(C2CC(=O)c3c(ccc4ccccc34)N2)cc1OC (stereo unspecified)	100*	-4	2	nt	5
CCn1c(CCNC(=O)c2ccc(OC)cc2)nnc1SCc1ccc(Cl)c(Cl)c1	93*	0	1	-20	17
CCc1cccc(CC)c1-n1c(SCC(=O)N2CCc3ccccc3C2)nnc1-c1cccnc1	99*	nt	1	4	39
O=[N+]([O-])c1ccc(C2CCCC/C2=N\OCc2cccc(F)c2)c([N+](=O)[O-])c1 (stereo unspecified)	50	-3	12	nt	62*
CCc1ccc(-n2nnnc2SCC(=O)Nc2ccc(NC(C)=O)cc2)cc1	nt	nt	0	0	55*
O=C(CCc1ccccc1)Nc1cccnc1Cl	nt	nt	3	1	-2
COc1cccc(CN2CCN(CCCc3ccccc3)C(CCO)C2)c1O (stereo unspecified)	nt	nt	0	14	1
O=C(CSc1cccc2cccc(Cl)c12)OCC(=O)N1CCN(C(=O)c2ccco2)CC1	53*	0	-1	-5	-12
[O-][n+]1c2c(nc3c1-c1ccccc1C3O)CCCC2 (stereo unspecified)	-6	8	nt	-4	5
CCOC(=O)c1c(C)oc2c1c(C(c1cccnc1)N1CCN(C)CC1)c(O)c1ccccc12 (stereo unspecified)	nt	nt	nt	9	nt
COc1ccc(N=C(C)C2=C(O)c3ccccc3C2=O)cc1	56*	0	0	12	3
Fc1ccc(/C=N/Nc2ccccn2)cc1	69*	0	-5	-17	14
COCCN1C=C(C(=O)OC)C(c2cc3c(cc2Br)OCO3)C(C(=O)OC)=C1	62*	1	nt	-4	-4
CC(OC(=O)CNC(=O)COc1ccccc1)C(=O)N(C)Cc1ccccc1 (stereo unspecified)	nt	nt	-3	nt	-6
Cn1cc(-c2ccno2)c(C(=O)O)n1	-10	-2	-1	6	-10
C=C(C)[C@@H]1CC=C(CN2CCC(CCOC)(C(=O)OCC)CC2)CC1	79*	0	1	-1	nt
CCCCC(=O)NC(c1ccccc1Cl)c1c(O)ccc2ccccc12 (stereo unspecified)	99*	2	42	-20	26
COc1cc(OC)cc(C2=Cc3ccc(OC)cc3C(CC(C)=O)N2c2ccc(C#CCCO)cc2)c1 (stereo unspecified)	nt	nt	0	nt	nt
Cc1ccc(C2CN=NC23CCc2ccccc2C3=O)cc1 (stereo unspecified)	-4	0	2	3	1
COc1ccc(CC(=O)Nc2nc(-c3cccc([N+](=O)[O-])c3)cs2)cc1	62*	nt	2	13	-3
O=C1N/C(=N\N=C\c2cccnc2)SC1Cc1ccc(SC(F)F)cc1 (stereo unspecified)	74*	-1	15	1	62*
SMILES	L major viab	DTT redox prof	MPTP inh	Lipid droplet	T cruzi repl
O=C(Nc1nccs1)c1ccc(COc2c(F)c(F)cc(F)c2F)cc1	nt	nt	2	nt	11
CCOc1c(C)cnc2c1c(=O)n(Cc1cccc(Cl)c1)c(=O)n2C	nt	nt	-1	-4	14
CCCCc1c(C)nc(Nc2ccc(OC)cc2)[nH]c1=O	29	0	5	2	-19
C/C(=N\NC(=O)C1CCCN(S(=O)(=O)c2ccccc2)C1)c1ccccn1 (stereo unspecified)	99*	-1	-1	-1	36
CN1CCC(N(C)CC(=O)Nc2cccc(Oc3ccccc3)c2)CC1	96*	-1	2	0	62*
O=C(Nc1cc(Cl)ccc1N1CCOCC1)c1ccco1	nt	nt	0	-12	7
Cc1ccc(C(=O)COC(=O)c2ccc3c(c2)C(=O)N(c2cccc4ncccc24)C3=O)cc1	76*	0	1	8	-11
CCc1ccc(CNCc2cccnc2)cc1	90*	4	-1	-5	0
Cc1ccccc1-n1cnc2c(sc3nc(N4CCOCC4)c4c(c32)CCCC4)c1=O	nt	nt	6	10	71*
Cc1cccc(N=Cc2cc3c(cc2[N+](=O)[O-])OCO3)c1	20	3	3	nt	-2
Cc1ccc(Nc2nc(N)c([N+](=O)[O-])c(NCc3ccco3)n2)cc1C	70*	0	6	4	26
O=C(Nc1nnc(SCCN2CCOCC2)s1)C1CC(=O)N(c2ccccc2)C1 (stereo unspecified)	nt	nt	-3	15	0
Cc1cc(N2CCN(S(=O)(=O)c3ccc(Cl)c(Cl)c3)CC2)c2ccccc2n1	74*	0	0	-30	nt
Cc1nc2ccc([N+](=O)[O-])cc2nc1C	5	1	3	-5	11
O=C(CSc1nnc(CNc2ccc(F)cc2)o1)N1CCN(C(=O)c2ccco2)CC1	-5	-2	0	nt	-8
COc1ccccc1CNC(=O)C(Cc1c[nH]c2ccccc12)NC(=O)OCc1ccccc1 (stereo unspecified)	99*	0	0	2	28
COc1cc(CNc2ccc(S(N)(=O)=O)cc2)ccc1OCc1ccccc1F	nt	nt	5	nt	nt
COc1cccc(/C=C/c2ccncc2)c1OC	86*	-1	-4	nt	49
CC(=O)c1c(C)[nH]c(C(=O)OC(C)C(=O)Nc2ccc(C)c(S(=O)(=O)N3CCOCC3)c2)c1C (stereo unspecified)	nt	nt	1	nt	nt
Cc1nc2ccccc2nc1CN1CCC(CO)(CC2CCCCO2)CC1 (stereo unspecified)	69*	-1	2	-2	2
CCOC(=O)c1ccc(NC(=O)C(=O)NCCc2ccc(OC)cc2)cc1	-1	0	-2	10	-31
Cc1nn(CC(=O)N(C)C2(C#N)CCCCC2)c(C)c1[N+](=O)[O-]	nt	nt	1	nt	nt
Cc1ccc(N=C2NC(=O)/C(=C/c3cccn3C)S2)cc1	nt	nt	6	-10	-9
CCOC(=O)c1c(-c2ccc(C)o2)csc1NC(=S)NC(=O)c1cccs1	75*	0	4	6	37
COc1ccc(S(=O)(=O)Nc2ccccc2C(=O)NCc2ccco2)cc1	-5	-1	31	nt	4
CSc1cccc(NC(=S)N(CCCN2CCCC2)Cc2cccn2Cc2ccc(Cl)cc2)c1	101*	0	1	-19	56*

High-throughput results as filed in PubChem.
